From paper PMC3685236 (International Journal of Molecular Sciences, 2007)
Read-outs that look alike come from different tables or passages of the source.

Experiments:
Type in all cases: cell-based
[1] = tested on: Fem-X cells; test: Antiproliferative activity, Kenacid Blue R dye binding cell survival, Fem-X; details: Homo sapiens, 72 h, read-out: IC50 (μM) Fem-X
Method in brief: (§1)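 Adherent cells seeded at 2,000/well (HeLa, Fem-X) or 6,000/well (LS174); compounds added 20 h later at five double-diluted concentrations (20 mM DMSO stocks, final 0–300 μM). Continuous 72 h exposure, 37 °C, 5% CO2. PBS wash, methanol/acetic acid (3:1) fixation, 0.04% Coomassie R-250 staining, A570. Survival % vs medium-only control after cell-free blank subtraction; IC50 read from survival–concentration plot.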

[2] = tested on: HeLa cells; test: Antiproliferative activity, Kenacid Blue R dye binding cell survival, HeLa; details: Homo sapiens
Method in brief: as §1

[3] = tested on: PBMC; test: Cytotoxicity toward healthy peripheral blood mononuclear cells; details: Homo sapiens, 72 h, read-out: IC50 PBMC
Method in brief: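 Unstimulated PBMC (no mitogen) were isolated from heparinized blood of two healthy donors by Lymphoprep gradient and washed three times in Haemaccel. Seeded at 150,000/well, then dosed 2 h later in triplicate at five final concentrations. After 72 h, cells were centrifuged (10 min, 2,000 rpm), fixed in methanol/acetic acid and stained with Kenacid Blue R, and A570 was read. Survival % vs medium control, cell-free blank subtracted.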

[4] = tested on: K562 cells; test: Antiproliferative activity, Kenacid Blue R dye binding cell survival, K562; details: Homo sapiens, K562, 72 h, read-out: IC50 (μM) K562
Method in brief: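 K562 suspension culture in RPMI 1640 with 10% heat-inactivated FBS, 3 mM glutamine, 25 mM Hepes, pH 7.2. Seeded 3,000 cells/well and dosed 2 h later at five double-diluted concentrations (final 0–300 μM, from DMSO stocks). Exposure was 72 h at 37 °C, 5% CO2. Total protein by Kenacid Blue R (Coomassie R-250) staining, A570, blank-corrected. IC50 taken from survival % vs concentration.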

[5] = tested on: LS174 cells; test: Antiproliferative activity, Kenacid Blue R dye binding cell survival, LS174; details: Homo sapiens, LS174, 72 h, read-out: IC50 (μM) LS174
Method in brief: as §1

[6] = read-out: Obtained log(1/(IC50)) (converted)

| Structure (SMILES) | IC50 [1] [µM] | IC50 ([2]; 72 h, read-out: IC50 (μM) HeLa) [µM] | IC50 [2, 6] [µM] | IC50 [3] [µM] | IC50 [4] [µM] | IC50 [5] [µM] |
| --- | --- | --- | --- | --- | --- | --- |
| CC(C)(C(=O)O)C(C)(O)c1ccc(-c2ccccc2)cc1 (stereo not shown) [Compound 1, 3-Hydroxy-2,2-dimethyl-3-(4-biphenylyl)butanoic acid] | 205 | 62.2 | 62.2 | > 300 | 141 | 154 |
| CC(C)(C(=O)O)C(C)(O)c1ccccc1 (stereo not shown) [Compound 11, 3-Hydroxy-2,2-dimethyl-3-phenylbutanoic acid] |  | 133 | 133 | > 300 |  |  |
| CC(C)(C(=O)O)C(O)(c1ccccc1)c1ccccc1 [Compound 2, 3-Hydroxy-2,2-dimethyl-3,3-diphenylpropanoic acid] |  | 80.6 | 80.5 |  |  |  |
| CC(C(=O)O)C(O)c1ccccc1Cl (stereo not shown) [Compound 3, 3-Hydroxy-2-methyl-3-(2-chlorophenyl)propanoic acid] | 89 | 97.2 | 97.3 | > 300 | 92 | 93 |
| CC(C)(C(=O)O)C(O)c1ccccc1 (stereo not shown) [Compound 13, 3-Hydroxy-2,2-dimethyl-3-phenylpropanoic acid] |  | 165 | 165 |  |  |  |
| CC(C)(C(=O)O)C(O)c1ccc(Cl)cc1 (stereo not shown) [Compound 7, 3-Hydroxy-2,2-dimethyl-3-(4-chlorophenyl)propanoic acid] | > 200 | 106 | 106 | > 300 | > 200 | > 200 |
| O=C(O)CC(O)(c1ccccc1)c1ccccc1 [Compound 14, 3-Hydroxy-3,3-diphenylpropanoic acid] |  | 183 | 182 |  |  |  |
| CC(C)Cc1ccc(C(C)(O)CC(=O)O)cc1 (stereo not shown) [Compound 12, 3-Hydroxy-3(4-isobutylphenyl)butanoic acid] | > 200 | 151 | 151 | > 300 | > 200 | > 200 |
| CC(C(=O)O)C(O)(c1ccccc1)c1ccccc1 (stereo not shown) [Compound 6, 3-Hydroxy-2-methyl-3,3-diphenylpropanoic acid] |  | 99.4 | 99.3 |  |  |  |
| O=C(O)CC(O)c1ccccc1Cl (stereo not shown) [Compound 8, 3-Hydroxy-3-(2-chlorophenyl)propanoic acid] | > 200 | 118 | 118 |  | > 200 | > 200 |
| CC(O)(CC(=O)O)c1ccc(-c2ccccc2)cc1 (stereo not shown) [Compound 4, 3-Hydroxy-3-(4-biphenylyl)butanoic acid] | > 200 | 98.7 | 98.6 | > 300 | > 200 | > 200 |
